Measured values published in ChEMBL document CHEMBL1143127 (Bioorg Med Chem, 2008).
Active and inactive are the calls of the source. The calls are words filed in the database; no cut-off is given here.

T1: 17-beta-hydroxysteroid dehydrogenase type 1 (Homo sapiens, UniProt P14061)
T1 sequence (P14061 whole entry): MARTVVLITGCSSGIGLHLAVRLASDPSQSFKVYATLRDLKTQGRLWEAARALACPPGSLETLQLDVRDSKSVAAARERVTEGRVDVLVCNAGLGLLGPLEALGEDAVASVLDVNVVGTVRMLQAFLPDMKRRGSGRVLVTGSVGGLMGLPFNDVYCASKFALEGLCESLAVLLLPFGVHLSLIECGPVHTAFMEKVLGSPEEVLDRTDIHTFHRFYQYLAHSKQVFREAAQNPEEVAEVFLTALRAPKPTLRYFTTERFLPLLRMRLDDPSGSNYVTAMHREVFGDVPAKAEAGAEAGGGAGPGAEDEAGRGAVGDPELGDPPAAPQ

T2: 17-beta-hydroxysteroid dehydrogenase type 2 (Homo sapiens) (UniProt P37059)
T2 sequence (whole entry): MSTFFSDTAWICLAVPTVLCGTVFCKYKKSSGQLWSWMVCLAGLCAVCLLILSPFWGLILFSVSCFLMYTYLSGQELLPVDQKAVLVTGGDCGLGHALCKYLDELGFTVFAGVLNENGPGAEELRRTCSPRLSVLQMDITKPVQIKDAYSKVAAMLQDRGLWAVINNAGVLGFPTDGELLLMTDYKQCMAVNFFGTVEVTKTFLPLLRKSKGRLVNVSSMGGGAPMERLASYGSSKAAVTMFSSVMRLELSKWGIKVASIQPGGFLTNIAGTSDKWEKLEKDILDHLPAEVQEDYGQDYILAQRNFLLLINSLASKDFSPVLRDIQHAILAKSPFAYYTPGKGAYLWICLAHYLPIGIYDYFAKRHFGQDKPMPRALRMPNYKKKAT

B1: 17-beta-hydroxysteroid dehydrogenase type 1 (Homo sapiens), P14061 (protein)
chain: T1 sequence (P14061 whole entry)

Tests used:
T47D [1] = assay: Antiproliferative activity against estrogen receptor positive human T47D cells at 0.01 uM after 8 days relative to control; format: functional, cell-based
Summary of the method: (§1)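 Estrogen-starved cells, resuspended in phenol red-free medium (RPMI for T-47D, DME-F12 for MCF-7) with insulin (50 ng/mL) and 5% dextran-coated charcoal-treated FBS, seeded 3000 cells/well. After 48 h medium replaced with compound dilutions (0.01, 0.1, 1 μM), renewed every 2 days for 8 days. Growth read by CellTiter 96 Aqueous assay; control = 100%; triplicate, mean ± SEM.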

T47D [2] = assay: Antiproliferative activity against estrogen receptor positive human T47D cells at 0.1 uM after 8 days relative to control; format: functional, cell-based; summary of the method: as §1
T47D [3] = assay: Antiproliferative activity against estrogen receptor positive human T47D cells at 1 uM after 8 days relative to control; format: functional; summary of the method: as §1
MCF7 [4] = assay: Antiproliferative activity against estrogen receptor positive human MCF7 cells at 0.1 uM after 8 days relative to control; format: functional; summary of the method: as §1
[5] = target: T1, 17-beta-hydroxysteroid dehydrogenase type 1; assay: Inhibition of 17beta-HSD1 in human T47D cells assessed as inhibition of transformation of [14C]-estrone into [14C]estrogen; format: cell-based
MCF7 [6] = assay: Reversal of estrogen-induced proliferation in estrogen-sensitive human MCF7 cells at 0.5 uM after 8 days relative to control; format: functional, cell-based
Summary of the method: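 Antiestrogenic test: MCF-7 cells plated in phenol red-free DME-F12 with charcoal-stripped FBS; two days later incubated 8 days with E₂ (0.1 nM) plus compound (0.5 μM), pure antiestrogen EM-139 (0.5 μM) as reference, medium changed every second day. CellTiter 96 Aqueous read-out; triplicate, mean ± SEM.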

T47D [7] = assay: Reduction of estrone-induced human T47D cell growth at 0.5 uM after 8 days relative to control; format: functional; set-up: scale not given: the % may be the effect or the level left
Summary of the method: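 T-47D cells in estrogen-free phenol red-free RPMI with insulin and 5% charcoal-stripped FBS, grown 8 days with E₁ (0.01, 0.1, 1 or 5 nM) plus inhibitor (0.05–1 μM), medium changed every 2 days. Proliferation by CellTiter 96 Aqueous assay; growth without E₁ and inhibitor = 100%. Triplicate, mean ± SEM; Duncan–Kramer test.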

[8] = target: T2, 17-beta-hydroxysteroid dehydrogenase type 2 (Homo sapiens); assay: Inhibition of 17beta-HSD2 over-expressed in HEK293 cells assessed as inhibition of transformation of [14C]-estrogen into [14C]-estrone at 10 uM; format: cell-based
[9] = substrate: C[C@]12CC[C@@H]3c4ccc(O)cc4CC[C@H]3[C@@H]1CCC2=O
[10] = substrate: C[C@]12CC[C@@H]3c4ccc(O)cc4CC[C@H]3[C@@H]1CC[C@@H]2O

Molecule | Activity (T47D [1]) | Activity (T47D [2]) | Activity (T47D [3]) [%] | Activity (MCF7 [4]) [%] | IC50 [5] [nM] | Activity (MCF7 [6]) | further results
C[C@]12CC[C@@H]3c4ccccc4CC[C@H]3[C@@H]1C[C@H](Cc1cccc(C(N)=O)c1)[C@@H]2O | inactive | inactive | 47 | 31 |  |  | 
COc1cc2c(cc1O)CC[C@@H]1[C@@H]2CC[C@]2(C)[C@@H](O)[C@@H](Cc3cccc(C(N)=O)c3)C[C@@H]12 | inactive | inactive | 41 | 21 |  |  | 
C[C@]12CC[C@@H]3c4ccc(O)cc4CC[C@H]3[C@@H]1C[C@H](Cc1cccc(C(N)=O)c1)C2=O |  |  |  |  | 171 |  | 
CCCCN(C)C(=O)CCCCCCCCCC[C@@H]1Cc2cc(O)ccc2[C@H]2CC[C@]3(C)[C@@H](O)[C@H](Cl)C[C@H]3[C@H]12 |  |  |  |  |  | Active | 
C[C@]12CC[C@@H]3c4ccc(O)cc4CC[C@H]3[C@@H]1C[C@H](Cc1cccc(C(N)=O)c1)[C@@H]2O |  |  |  |  | 44 | inactive | Activity (T47D [7]): 62%; Activity [8]: inactive
B1 |  |  |  |  |  |  | Km [9]: 0.03 µM; Km [10]: 4.6 µM
